The record followed here is ChEMBL document CHEMBL1125339, “Copyrine alkaloids: synthesis, spectroscopic characterization, and antimycotic/antimycobacterial activity of A- and B-ring-functionalized sampangines” (1992).

Values after ≈ are worked out from the molar mass of the structure shown.

Test [1] has as its system Mycobacterium intracellulare. The experiment in a line: In vitro anti-mycobacterial activity against Mycobacterium intracellular ATCC 23068. The test is classed as functional. In a few lines:
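Organism grown on Lowenstein-Jensen medium for 48 h at 37 °C. Active compounds from the agar-well screen (1 mg/mL, zone >4 mm) go to 2-fold serial broth dilution in Mueller-Hinton broth. 10 μL loop inoculum per tube, 37 °C for 72 h. MIC is the lowest concentration inhibiting growth. Rifampin is the positive control. Replicate evaluations.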

For another test, the system named is Candida albicans. The test is described as follows: In vitro antifungal activity against Candida albicans B311. In kind it is functional. In a few lines: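 Cells grown 24 h at 37 °C in Sabouraud dextrose broth, centrifuged, washed and resuspended in 0.9% saline at 10^6 CFU/mL (hemacytometer). MIC by 2-fold serial dilution in yeast nitrogen broth with a 10 μL loop inoculum. Incubation at 37 °C, read at 24 and 48 h. MIC is the lowest inhibitory concentration. Amphotericin B is the control. Replicate evaluations.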

The test system of another test is Cryptococcus neoformans. The experiment in a line: In vitro antifungal activity against Cryptococcus neoformans ATCC 32264.
The next test deals with Aspergillus fumigatus. The test is described as follows: In vitro antifungal activity against Aspergillus fumigatus ATCC 26934. The test is classed as functional. In a few lines:
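Inoculum is a surface-growth suspension from agar slants in sterile water. Compounds active in the agar-well diffusion screen (1 mg/mL, zone >4 mm) are tested by 2-fold serial dilution in Sabouraud dextrose broth. 10 μL loop inoculum, 30 °C, read at 48 and 72 h. MIC is the lowest growth-inhibiting concentration. Amphotericin B is the control. Replicate evaluations.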

Usually MIC stands for the least concentration at which growth counts as inhibited. Read a high MIC as a need for much substance. As to `COc1cnc2c3c(nccc13)-c1ccccc1C2=O`, the MIC in test [1] is 3.12 mg/L (≈ 11.9 µM); against Candida albicans, 3.12 mg/L (≈ 11.9 µM); in the test on Cryptococcus neoformans it was 1.56 mg/L (≈ 5.95 µM).
On to `C[C@@H]1[C@H](O)[C@@H](C)/C=C/C=C/C=C/C=C/C=C/C=C/C=C/[C@H](O[C@@H]2O[C@H](C)[C@@H](O)[C@H](N)[C@@H]2O)C[C@@H]2O[C@](O)(C[C@@H](O)C[C@@H](O)[C@H](O)CC[C@@H](O)C[C@@H](O)CC(=O)O[C@H]1C)C[C@H](O)[C@H]2C(=O)O` [AMPHOTERICIN B], for which the minimum inhibitory concentration (MIC) worked out at 0.39 mg/L (≈ 0.422 µM) against Aspergillus fumigatus, 0.78 mg/L (≈ 0.844 µM) against Candida albicans and 0.39 mg/L (≈ 0.422 µM) against Cryptococcus neoformans.
As to `Cc1cnc2c3c(nccc13)C(=O)c1ccccc1-2`, the MIC was 0.39 mg/L (≈ 1.58 µM) in test [1], 0.78 mg/L (≈ 3.17 µM) in the test on Aspergillus fumigatus, 0.39 mg/L (≈ 1.58 µM) in the test on Candida albicans and 0.39 mg/L (≈ 1.58 µM) in the test on Cryptococcus neoformans.
For the compound `CCOc1nc2c3c(nccc3c1Br)-c1ccccc1C2=O`, the MIC (in test [1]; against Cryptococcus neoformans) was 25 mg/L (≈ 70.4 µM) throughout.
As to `CCc1ccnc2c1C(=O)c1ccccc1C2=O`, the MIC is 12.5 mg/L (≈ 52.7 µM) in test [1], 100 mg/L (≈ 421 µM) in the test on Candida albicans and 3.12 mg/L (≈ 13.2 µM) in the test with Cryptococcus neoformans.
On the same counts, the results for `O=C1c2ccccc2-c2nccc3c(Cl)cnc1c23` are 3.12 mg/L (≈ 11.7 µM), 0.39 mg/L (≈ 1.46 µM) and 0.1 mg/L (≈ 0.375 µM).
On to `O=C1c2ccccc2-c2nccc3c2c1nc1ccccc13` [BENZOSAMPANGINE], for which the MIC in test [1] amounted to 0.39 mg/L (≈ 1.38 µM); against Aspergillus fumigatus it was 0.39 mg/L (≈ 1.38 µM); against Candida albicans, 0.39 mg/L (≈ 1.38 µM); against Cryptococcus neoformans, 1.56 mg/L (≈ 5.53 µM).
In test [1], `CO[C@H]1/C=C/O[C@@]2(C)Oc3c(C)c(O)c4c(O)c(c(/C=N/N5CCN(C)CC5)c(O)c4c3C2=O)NC(=O)/C(C)=C\C=C\[C@H](C)[C@H](O)[C@@H](C)[C@@H](O)[C@@H](C)[C@H](OC(C)=O)[C@@H]1C` [RIFAMPIN] displayed an MIC of 0.78 mg/L (≈ 0.948 µM).
For the compound `COc1cnc2c3c(nccc13)C(=O)c1ccccc1-2`, the MIC worked out at 1.56 mg/L (≈ 5.95 µM) in test [1], 0.78 mg/L (≈ 2.97 µM) against Aspergillus fumigatus, 1.56 mg/L (≈ 5.95 µM) against Candida albicans and 0.78 mg/L (≈ 2.97 µM) against Cryptococcus neoformans.
Regarding `O=C1c2ccccc2-c2nccc3c(Br)cnc1c23`, the MIC in test [1] was determined as 3.12 mg/L (≈ 10 µM); against Aspergillus fumigatus, 50 mg/L (≈ 161 µM); against Candida albicans it was 3.12 mg/L (≈ 10 µM); against Cryptococcus neoformans, 0.1 mg/L (≈ 0.321 µM).
Consider `Cc1ccnc2c1C(=O)c1ccccc1C2=O` [CLEISTOPHOLINE], for which the MIC turned out to be 12.5 mg/L (≈ 56 µM) in test [1], 100 mg/L (≈ 448 µM) in the test with Aspergillus fumigatus, 12.5 mg/L (≈ 56 µM) in the test on Candida albicans and 1.56 mg/L (≈ 6.99 µM) in the test on Cryptococcus neoformans.
As for `Cc1c2c(nc3ccccc13)C(=O)c1ccccc1C2=O`, the figures for the MIC (in test [1]; against Candida albicans; in the test on Cryptococcus neoformans) were 1.56 mg/L (≈ 5.71 µM), 25 mg/L (≈ 91.5 µM) and 25 mg/L (≈ 91.5 µM), respectively.
As to `[N-]=[N+]=Nc1cnc2c3c(nccc13)-c1ccccc1C2=O`, the MIC was 25 mg/L (≈ 91.5 µM) against Candida albicans and 6.25 mg/L (≈ 22.9 µM) with Cryptococcus neoformans.
Take `O=C1c2ccccc2-c2nccc3ccnc1c23` [SAMPANGINE]: the MIC in test [1] is 0.78 mg/L (≈ 3.36 µM); against Aspergillus fumigatus, 1.56 mg/L (≈ 6.72 µM); in the test with Candida albicans it was 1.56 mg/L (≈ 6.72 µM); against Cryptococcus neoformans, 0.78 mg/L (≈ 3.36 µM).
Consider `Nc1cnc2c3c(nccc13)-c1ccccc1C2=O`, for which the MIC in the test on Candida albicans turned out to be 100 mg/L (≈ 404 µM); against Cryptococcus neoformans it was 25 mg/L (≈ 101 µM).
